The target of the assay is Protein kinase C alpha type (Mus musculus, UniProt P20444). Nature of the assay: Displacement of [3H]PDBu form mouse PKCalpha by scintillation counting. The method, boiled down:
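Partially purified mouse PKCα; competition with [³H]PDBU. ID50 obtained by fitting a sigmoidal competition curve and converted to Ki = ID50/(1+L/Kd). Pure compounds tested at 6–7 concentrations; crude library compounds at a single 1 μM concentration. Triplicates per concentration, at least three experiments; mean ± SEM.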

The molecule `CC(C)C(=O)OCC1(CO)C/C(=C/c2ccc(F)c(Cl)c2)C(=O)O1` (centres undefined) had an inhibitory constant (Ki) of 119 nM.

Turning to `CCCCC(/C=C1/CC(CO)(COC(=O)c2c(C)cc(C)cc2C)OC1=O)CC` (racemic), the inhibition constant (Ki) was determined as 66.1 nM.

Consider `Cc1ccc(C(=O)OCC2(CO)C/C(=C/c3ccc(N(C)C)cc3)C(=O)O2)cc1` (racemic), for which the affinity corresponds to a Ki of 406 nM.

Turning to `CCCCCCC(=O)OCC1(CO)C/C(=C/c2ccc(C(F)(F)F)cc2)C(=O)O1` (racemic), affinity was put at a Ki of 35.4 nM.

In the case of `CC(C)(C)CC(=O)OCC1(CO)C/C(=C/c2ccc(-c3ccc(C(F)(F)F)cc3)cc2)C(=O)O1` (racemic), the inhibition constant Ki was 37 nM.

For `CN(C)c1ccc(/C=C2\CC(CO)(COC(=O)c3ccc(N(C)C)cc3)OC2=O)cc1` (racemic; form 2), the inhibitory constant (Ki) stood at 1080 nM.

As to `CC(C)C(=O)OCC1(CO)C/C(=C/c2ccc(OC(F)(F)F)cc2)C(=O)O1` (racemic), affinity was put at a Ki of 54.7 nM.

Consider `CCC(C(=O)OCC1(CO)C/C(=C/c2ccc(F)c(Br)c2)C(=O)O1)c1ccccc1` (racemic), for which the affinity, expressed as Ki, was 22.3 nM.

`CC(C)(C)C(=O)OCC1(CO)C/C(=C/c2ccc(F)cc2)C(=O)O1` (racemic): the inhibition constant (Ki) is 88.4 nM.

As to `O=C1OC(CO)(COC(=O)c2ccc(C(F)(F)F)cc2)C/C1=C/c1ccc([N+](=O)[O-])cc1` (racemic), the affinity, expressed as Ki, was 176 nM.

`CC(C)(C)C(=O)OCC1(CO)C/C(=C/c2ccc(Br)cc2)C(=O)O1` (racemic): affinity was put at a Ki of 26.1 nM.

Turning to `CC(C)(C)C(=O)OCC1(CO)C/C(=C/c2ccc(-c3ccc(C(F)(F)F)cc3)cc2)C(=O)O1` (racemic), the Ki amounted to 27.2 nM. The Ki values of the last two molecules are within 1.5-fold of each other.

The molecule `CCC(C(=O)OCC1(CO)C/C(=C/c2ccccc2C(F)(F)F)C(=O)O1)c1ccccc1` (racemic) displayed an inhibitory constant (Ki) of 59 nM.

Regarding `CCCCC(CC)C(=O)OCC1(CO)C/C(=C/c2ccc(OC)cc2)C(=O)O1` (racemic), the inhibition constant (Ki) stood at 53.9 nM. The Ki values of the last two molecules are within 1.5-fold of each other.

`CC(CC(=O)OCC1(CO)C/C(=C/c2ccc(F)c(Cl)c2)C(=O)O1)CC(C)(C)C` (racemic): the Ki came to 22.4 nM.

On to `CCCCC(CC)C(=O)OCC1(CO)C/C(=C/c2ccccc2C(F)(F)F)C(=O)O1` (racemic), for which the affinity corresponds to a Ki of 22.8 nM.

Molecule `CCCCC(CC)C(=O)OCC1(CO)C/C(=C/c2cccc(C(F)(F)F)c2)C(=O)O1` (racemic) returned an inhibition constant Ki of 9.4 nM.

As for `COc1ccc(/C=C2\CC(CO)(COC(=O)c3c(C(C)C)cc(C(C)C)cc3C(C)C)OC2=O)cc1` (racemic; form 1), the inhibition constant Ki came out at 8 nM. This Ki and that of the molecule before are within 1.5-fold of each other.

Molecule `CCC(C(=O)OCC1(CO)C/C(=C/c2ccc(Br)cc2)C(=O)O1)c1ccccc1` (racemic) yielded a Ki of 33 nM.

Molecule `CCCCC(/C=C1/CC(CO)(COC(=O)c2ccc(C(F)(F)F)cc2)OC1=O)CC` (racemic) gave a Ki of 187 nM.

Molecule `CC(C)C(=O)OCC1(CO)C/C(=C/c2ccc(Br)cc2)C(=O)O1` (racemic) returned a Ki of 72.6 nM.

Turning to `CCCCCC/C=C1/CC(CO)(COC(=O)c2c(C(C)C)cc(C(C)C)cc2C(C)C)OC1=O` (racemic; form 1), the affinity, expressed as Ki, was 2.5 nM.

`CN(C)c1ccc(C(=O)OCC2(CO)C/C(=C/c3ccc(C(F)(F)F)cc3)C(=O)O2)cc1` (racemic) gave a Ki of 95 nM.

In turn, `COc1ccc(/C=C2\CC(CO)(COC(=O)c3ccc(N(C)C)cc3)OC2=O)cc1` (racemic; form 1) came in with a Ki of 48 nM.

Turning to `CC(C)c1cc(C(C)C)c(C(=O)OCC2(CO)C/C(=C/c3ccc([N+](=O)[O-])cc3)C(=O)O2)c(C(C)C)c1` (racemic), the inhibitory constant (Ki) came to 124 nM.

In turn, `CN(C)c1ccc(/C=C2/CC(CO)(COC(=O)c3ccccc3)OC2=O)cc1` (racemic) yielded an inhibition constant (Ki) of 654 nM.

For `CCCCC(CC)C(=O)OCC1(CO)C/C(=C\c2ccc(F)c(Br)c2)C(=O)O1` (racemic; form 2), the affinity corresponds to a Ki of 2.07 nM.

On to `CCCC(CCC)C(=O)OCC1(CO)C/C(=C/c2cccc(C(F)(F)F)c2)C(=O)O1` (racemic), for which the affinity corresponds to a Ki of 15.5 nM.

On to `COc1ccc(/C=C2\CC(CO)(COC(=O)c3c(C)cc(C)cc3C)OC2=O)cc1` (racemic; form 2), for which the affinity, expressed as Ki, was 119 nM.

The molecule `CN(C)c1ccc(C(=O)OCC2(CO)C/C(=C/C3CCCCC3)C(=O)O2)cc1` (racemic) gave a Ki of 305 nM.

Consider `CCCC(CCC)C(=O)OCC1(CO)C/C(=C\c2ccc(C(F)(F)F)cc2)C(=O)O1` (racemic; form 2), for which affinity was put at a Ki of 16.6 nM.

The molecule `CC(CC(=O)OCC1(CO)C/C(=C/c2ccc(OC(F)(F)F)cc2)C(=O)O1)CC(C)(C)C` (racemic) registered a Ki of 20.4 nM.

`Cc1ccc(C(=O)OCC2(CO)C/C(=C/C3CCCCC3)C(=O)O2)cc1` (racemic) came in with a Ki of 110 nM. Against the preceding molecule, the Ki is about 5.4-fold higher.

Turning to `COc1ccc(/C=C2/CC(CO)(COC(=O)c3ccc(C(F)(F)F)cc3)OC2=O)cc1` (racemic), the affinity corresponds to a Ki of 149 nM.

In turn, `CC(C)C(=O)OCC1(CO)C/C(=C/c2ccccc2C(F)(F)F)C(=O)O1` (racemic; form 2) showed a Ki of 158 nM.

In the case of `CN(C)c1ccc(C(=O)OCC2(CO)C/C(=C/c3ccc([N+](=O)[O-])cc3)C(=O)O2)cc1` (racemic), the Ki turned out to be 1080 nM. Against the preceding molecule, the Ki is about 6.8-fold higher.

The molecule `CC(C)c1cc(C(C)C)c(C(=O)OCC2(CO)C/C(=C/c3ccc(N(C)C)cc3)C(=O)O2)c(C(C)C)c1` (racemic) gave a Ki of 660 nM.

`COc1ccc(C(=O)OCC2(CO)C/C(=C\c3ccc(N(C)C)cc3)C(=O)O2)cc1` (racemic; form 1) had an inhibition constant (Ki) of 103 nM.

For `CCCCC(CC)C(=O)OCC1(CO)C/C(=C\c2ccc(Cl)c(F)c2)C(=O)O1` (racemic; form 1), affinity was put at a Ki of 12.4 nM.

In turn, `CCCCC(/C=C1/CC(CO)(COC(=O)C(CC)CCCC)OC1=O)CC` (racemic) returned a Ki of 62.7 nM.

Regarding `Cc1ccccc1C(=O)OCC1(CO)C/C(=C/c2ccccc2)C(=O)O1` (racemic), the inhibition constant (Ki) is 135 nM.

In turn, `COc1ccc(/C=C2\CC(CO)(COC(=O)c3ccc(OC)cc3)OC2=O)cc1` (racemic; form 2) displayed an inhibition constant (Ki) of 332 nM.

Regarding `CCCCCCC(=O)OCC1(CO)C/C(=C/c2ccccc2)C(=O)O1` (racemic), the inhibition constant Ki was determined as 89.6 nM.

Consider `CCCCC(/C=C1/CC(CO)(COC(=O)c2ccccc2C)OC1=O)CC` (racemic), for which affinity was put at a Ki of 189 nM.

`CC(C)(C)CC(=O)OCC1(CO)C/C(=C/c2ccc(F)c(Cl)c2)C(=O)O1` (racemic) had a Ki of 26.4 nM.

For `COc1ccc(C(=O)OCC2(CO)C/C(=C\c3ccc([N+](=O)[O-])cc3)C(=O)O2)cc1` (racemic; form 1), the Ki came out at 281 nM.

For `CC(CC(=O)OCC1(CO)C/C(=C/c2ccccc2C(F)(F)F)C(=O)O1)CC(C)(C)C` (racemic), the Ki worked out at 33.3 nM.

As for `CCCCCC/C=C1/CC(CO)(COC(=O)c2ccc(C)cc2)OC1=O` (racemic), the inhibition constant (Ki) is 60.2 nM. Compared with the last molecule, the Ki is about 1.8-fold higher.

With `CC(C)C(=O)OCC1(CO)C/C(=C/c2cccc(C(F)(F)F)c2)C(=O)O1` (racemic), the Ki worked out at 70.2 nM.

`Cc1cc(C)c(C(=O)OCC2(CO)C/C(=C/c3ccc([N+](=O)[O-])cc3)C(=O)O2)c(C)c1` (racemic) registered a Ki of 37.5 nM.

With `Cc1cc(C)c(C(=O)OCC2(CO)C/C(=C/c3ccccc3)C(=O)O2)c(C)c1` (racemic), the Ki was 60.2 nM. This Ki is about 1.6-fold higher than that of the molecule before.

`CC(C)(C)CC(=O)OCC1(CO)C/C(=C/c2ccc(Br)cc2)C(=O)O1` (racemic) registered an inhibition constant (Ki) of 50.2 nM.

Turning to `CCC(C(=O)OCC1(CO)C/C(=C/c2ccc(Cl)cc2)C(=O)O1)c1ccccc1` (racemic), the inhibition constant Ki amounted to 47.6 nM.

Consider `CN(C)c1ccc(C(=O)OCC2(CO)C/C(=C/c3ccccc3)C(=O)O2)cc1` (racemic), for which the Ki was 251 nM.

Molecule `COc1ccc(/C=C2/CC(CO)(COC(=O)c3ccc([N+](=O)[O-])cc3)OC2=O)cc1` (racemic) yielded a Ki of 552 nM.

Molecule `CCCCC(CC)C(=O)OCC1(CO)C/C(=C/c2ccc(F)c(Cl)c2)C(=O)O1` (racemic) came in with an inhibition constant Ki of 11 nM.

`O=C1OC(CO)(COC(=O)C(c2ccccc2)c2ccccc2)C/C1=C/c1ccccc1C(F)(F)F` (racemic) returned an inhibition constant Ki of 133 nM. This Ki lies about 12-fold higher than the previous one.

On to `COc1ccc(/C=C2/CC(CO)(COC(=O)c3ccc(C)cc3)OC2=O)cc1` (racemic), for which the Ki turned out to be 181 nM.

Turning to `CC(C)(C)C(=O)OCC1(CO)C/C(=C\c2ccc(F)c(Cl)c2)C(=O)O1` (racemic; form 2), the Ki came to 20.5 nM.

The molecule `CCCCCCC(=O)OCC1(CO)C/C(=C/c2ccc(N(C)C)cc2)C(=O)O1` (racemic) came in with an inhibition constant Ki of 357 nM.

Turning to `CCCCCC/C=C1/CC(CO)(COC(=O)CCCCCC)OC1=O` (racemic), affinity was put at a Ki of 37 nM.

In turn, `CC(C)(C)C(=O)OCC1(CO)C/C(=C\c2ccc(Cl)c(F)c2)C(=O)O1` (racemic; form 2) yielded a Ki of 28.8 nM.

Regarding `CCCC(CCC)C(=O)OCC1(CO)C/C(=C/c2ccc(Br)cc2)C(=O)O1` (racemic), the affinity corresponds to a Ki of 10.7 nM.

Consider `CCCC(CCC)C(=O)OCC1(CO)C/C(=C\c2ccc(Cl)c(F)c2)C(=O)O1` (racemic; form 1), for which the Ki was found to be 3.38 nM. This Ki is about 3.2-fold lower than that of the molecule before.

In turn, `CC(C)(C)C(=O)OCC1(CO)C/C(=C/c2ccc(Cl)cc2)C(=O)O1` (racemic) yielded an inhibition constant Ki of 29.4 nM.

In turn, `CCCCC(CC)C(=O)OCC1(CO)C/C(=C\c2ccc(Cl)cc2)C(=O)O1` (racemic; form 2) gave a Ki of 2.9 nM.

For `O=C1OC(CO)(COC(=O)C(c2ccccc2)c2ccccc2)C/C1=C/c1ccc(F)c(Cl)c1` (racemic), affinity was put at a Ki of 73 nM.

`CC(CC(=O)OCC1(CO)C/C(=C/c2cccc(C(F)(F)F)c2)C(=O)O1)CC(C)(C)C` (racemic; form 1) had a Ki of 13.3 nM.

In turn, `CC(C)(C)C(=O)OCC1(CO)C/C(=C/c2ccc(F)c(Br)c2)C(=O)O1` (racemic) had a Ki of 19.3 nM.

Molecule `CC(C)C(=O)OCC1(CO)C/C(=C/c2ccc(C(F)(F)F)cc2)C(=O)O1` (racemic) came in with an inhibition constant (Ki) of 78 nM.

On to `COc1ccc(/C=C2\CC(CO)(COC(=O)c3ccc(OC)cc3)OC2=O)cc1` (racemic; form 1), for which the affinity, expressed as Ki, was 129 nM.

`CC(C)(C)CC(=O)OCC1(CO)C/C(=C/c2cccc(C(F)(F)F)c2)C(=O)O1` (racemic) came in with an inhibitory constant (Ki) of 23.2 nM. Against the preceding molecule, the Ki is about 5.6-fold lower.

`CCC(C(=O)OCC1(CO)C/C(=C/c2ccc(Cl)c(F)c2)C(=O)O1)c1ccccc1` (racemic) yielded a Ki of 45.1 nM.

As to `COc1ccc(C(=O)OCC2(CO)C/C(=C\c3ccc([N+](=O)[O-])cc3)C(=O)O2)cc1` (racemic; form 2), the Ki was found to be 103 nM.

These data come from ChEMBL document CHEMBL1139414, “Conformationally constrained analogues of diacylglycerol. 29. Cells sort diacylglycerol-lactone chemical zip codes to produce diverse and selective biological activities” (J Med Chem, 2008).
